# This is a sample that favours compounds with a hit; in the whole collection about 3.2% have one here.
# TRPML3 agonist – human TRPML3 channel agonists, primary screen, cell-based, HEK293 TRPML3-YFP, Fluo-8 calcium fluorescence, 3 µM; 100% = the carbachol control signal; Mucolipin-3 (Homo sapiens), Q8TDD5; hit rate 0.29% among 220,000; activation, % at 3 µM;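 active = activation above its plate's cutoff, the mean activation of the plate's test wells plus 3 SD, cut at about 12% in these data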;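 also: 0% = DMSO only wells and 100% = carbachol wells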
#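 Test system: HEK293 cells stably carrying human TRPML3-YFP; Doses: single dose, 3 µM final nominal compound, 0.3% DMSO final; Schedule: dye loading 1 h 37 °C then 30 min ambient, 125 s read; Technique: Fluo-8 calcium fluorescence; Benchmarks: high control carbachol 87 µM, low control DMSO.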
# GPR7 antagonist – GPR7 receptor antagonists, primary screen, cell-based, fluorescence, single concentration | GPR7-expressing cells, fluorescence antagonist assay | inhibition, % at 4.4 µM | hit rate 1.1% among 290,000 | AID 1861, 2009; in the data active = inhibition above about 16%, passing the limit was not always enough;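 also: cells stimulated with the agonist NPW; 0% = agonist with vehicle and 100% = vehicle without agonist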
# Target sequence (P48145 whole entry, looked up): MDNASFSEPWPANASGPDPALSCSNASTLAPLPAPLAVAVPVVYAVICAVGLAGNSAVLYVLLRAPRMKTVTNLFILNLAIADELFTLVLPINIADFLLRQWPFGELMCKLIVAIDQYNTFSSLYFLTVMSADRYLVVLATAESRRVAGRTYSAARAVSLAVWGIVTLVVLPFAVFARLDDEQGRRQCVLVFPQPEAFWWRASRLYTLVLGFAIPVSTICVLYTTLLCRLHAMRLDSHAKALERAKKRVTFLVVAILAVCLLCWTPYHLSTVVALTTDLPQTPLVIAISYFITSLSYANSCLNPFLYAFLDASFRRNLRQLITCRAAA
# TRPN1 ag – zebrafish TRPN1 channel agonists, primary screen, cell-based, HEK293, calcium fluorescence; hit rate 0.18% among 220,000; transient receptor potential cation channel N1 (TRPN1/NompC), Danio rerio; activation, % at 3 µM; HEK293 zebrafish TRPN1-YFP, Fluo-8 calcium fluorescence; 100% = response to 87 µM carbachol;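 active = activation above its plate's cutoff, the mean activation of test wells on that plate plus 3 SD, cut at about 19% in these data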;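 also: 0% = DMSO alone and 100% = 87 µM carbachol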
#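 System: zebrafish TRPN1-YFP in HEK293 cells / Dosing: 3 µM single point / Timing: dye loading 1 h at 37 °C, then 30 min room temperature / Signal: Fluo-8 calcium fluorescence, excitation 470-495 nm, emission 515-575 nm / Read-out basis: percent activation from peak over basal fluorescence ratio, control-normalized / Control set: high carbachol 87 µM, low DMSO alone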
# OX1R antag-1 – OX1R (HCRTR1) antagonists, primary screen, fluorescence, CHO/OX1R cells, Fluo-8 calcium, orexin A | Fluo-8 calcium fluorescence | hit rate 0.43% among 330,000 | AID 434989, 2010 | inhibition, % at 5 µM;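 active = inhibition above its plate's threshold, mean inhibition of all tested compounds on the plate plus 3 SD, cut at about 37% in these data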;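 also: 0% = orexin A challenge wells and 100% = SB-334867-A antagonist wells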
# CHO parental Ca – ATP-evoked calcium signal inhibitors, parental CHO, primary screen, counter-screen for OX1R antagonist project, cell-based, fluorescence, Fluo-8 calcium dye; parental CHO-K1, ATP-induced calcium, Fluo-8 fluorescence; inhibition, % at 5.6 µM; hit rate 0.63% among 330,000; AID 463079, 2010;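 active = inhibition above that plate's mean sample inhibition plus 3 SD, cut at about 26% in these data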;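 also: 0% = ATP-challenged DMSO wells and 100% = DMSO wells without ATP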
#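 Test system: untransfected parental CHO cell line; also added: ATP stimulus; dosing: 5.6 µM, single dose; signal: calcium-sensitive Fluo-8 fluorescence; measure: percent inhibition of ATP-evoked calcium rise, normalized to controls; benchmarks: low control ATP plus DMSO, high control DMSO only; replication: one well per compound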
# OX1R antag-2 – antagonists of human orexin 1 receptor (OX1R); hit rate 1.8% among 330,000; AID 485270, 2010; inhibition, % at 6.6 µM; Orexin/Hypocretin receptor type 1 (Homo sapiens), O43613; OX1R-expressing cells, FRET antagonist read-out; in the data active = inhibition mostly above about 38%, no sharp cut-off; inactive = mostly below about 40%;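 also: 0% = agonist challenge alone and 100% = reference antagonist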
# * = called active by the depositor; nt = no result given.
SMILES,TRPML3 agonist,GPR7 antagonist,TRPN1 ag,OX1R antag-1,CHO parental Ca,OX1R antag-2
O=C(O)COc1ccc(/C=C/c2ccc3cccc([N+](=O)[O-])c3n2)cc1,1,-7,0,-17,-6,20
c1coc(-c2nnc(SCc3cn4ccccc4n3)o2)c1,0,20,0,-12,-12,18
COc1ccc(NC(=S)Nc2cccc(S(=O)(=O)N3CCCCC3)c2)cc1,1,-3,0,-14,-7,28
Cc1ccc(C(=O)N2CC(C)SC2=Nc2cccc(S(=O)(=O)N(C)C)c2)cc1 (centres undefined),0,0,0,-21,-12,11
COc1cccc(/C=N/Nc2nnc(C)n2N)c1O,nt,-4,nt,5,-1,71*
Cc1c(C(=O)O)cccc1-c1ccc(/C=C2\SC(=O)NC2=O)o1,nt,5,nt,0,-8,56*
CCOC(=O)N1c2ccccc2Sc2ccccc21,-1,-14,-2,-11,-13,13
N#Cc1c(-c2ccc([N+](=O)[O-])cc2)nc2n(c1=O)CCS2,nt,-4,nt,-5,-3,65*
CC(NC(=O)C(NS(=O)(=O)c1cccc2nsnc12)C(C)C)c1ccccc1 (centres undefined),nt,-9,nt,-22,-9,38
CC(C)C(=O)Nc1ccc(NC(=O)c2ccco2)cn1,1,-1,1,2,-1,9
Cc1ccccc1C(=O)Nc1ccnn1C1CCN(Cc2cccnc2)CC1,nt,-8,nt,-20,-6,17
O=C(Nc1ccccc1O)c1ccc([N+](=O)[O-])cc1,nt,-2,nt,-3,16,33*
Cc1cccn2c(=O)c3cc(C(=O)NCc4cccnc4)c(=N)n(C(C)C)c3nc12,0,8,-1,-16,14,41*
O=C(Cc1cccc2ccccc12)NNC(=O)c1ccc(Br)o1,nt,7,nt,14,-14,51*
COc1ccc(C(=O)NCC(=O)OCc2ccccc2F)cc1,0,-2,0,-10,-24,16
COc1ccccc1-c1cc2nc(C)cc(C)n2n1,0,-17,0,11,-26,62*
NS(=O)(=O)c1ccc(CNC(=O)c2cc(-c3cccnc3)nc3ccc(Cl)cc23)cc1,nt,7,nt,-7,-14,19
COc1ccc(C2Nc3ccccc3C(=O)N2Cc2ccco2)cc1COc1ccc(NC(C)=O)cc1 (centres undefined),-1,-1,-2,-19,-22,31
O=C(N/C(=C/c1cccc([N+](=O)[O-])c1)C(=O)N1CCOCC1)c1ccccc1Br,nt,-8,nt,0,10,58*
CC(C)c1ccccc1-n1c(SCC(=O)N2CCc3ccccc3C2)nc2ccccc2c1=O,-1,18,-2,24,-13,73*
O=C(Nc1ccccn1)c1cc(-c2cccc(Cl)c2)nc2ccccc12,1,-5,2,-27,-38,9
Cc1ccc(NC(=O)CN(C)C(=O)c2ccc(S(=O)(=O)N(C)c3ccccc3)cc2)cc1,1,-3,-2,-20,-8,-5
NC(CS(=O)O)C(=O)O (centres undefined),nt,nt,nt,3,3,8
COc1ccc2c(c1OC)C(=O)N1C2SC(C)(C)[C@H]1C(=O)NCC(C)C (some centres undefined),nt,-5,nt,-41,-22,-1
CN(CC(=O)NCc1ccccc1)CC(=O)Nc1ccc(Cl)c(C(F)(F)F)c1,nt,nt,nt,6,-4,12
SMILES,TRPML3 agonist,GPR7 antagonist,TRPN1 ag,OX1R antag-1,CHO parental Ca,OX1R antag-2
Cn1cc([N+](=O)[O-])c(C(=O)Nc2ccc(Br)cn2)n1,0,-9,0,-17,7,50*
CC(=O)c1c(-c2ccccc2)c2cc(Cl)ccc2[nH]c1=O,1,-4,0,2,-19,67*
O=c1c2[nH]c3ccc(F)cc3c2nc2n1CCCS2,0,-5,-1,-6,-7,29
CC(NCC(O)c1ccc([N+](=O)[O-])cc1)C12CC3CC(CC(C3)C1)C2 (centres undefined),0,14,0,-27,-28,9
Cn1c(CN2CCN(S(C)(=O)=O)CC2)nc2cc([N+](=O)[O-])ccc21,nt,5,nt,5,-1,18
O=C(NC(=S)N1CCN(Cc2ccccc2)CC1)c1ccco1,0,-2,1,-17,100*,-1
C[C@@H](CC#N)CN1CC[C@H](C(C)(C)C)CCC1=O,nt,-10,nt,-2,0,22
COc1ccc(C(=O)Nc2c(N)nc(SCC(=O)NCC3CCCO3)[nH]c2=O)cc1 (centres undefined),nt,-8,nt,4,-5,3
CCn1c(Cl)c(C=O)s/c1=N\S(=O)(=O)c1ccccc1,2,45*,1,17,24,51
O=C1OC(CN2CCOCC2)CN1N=Cc1ccc([N+](=O)[O-])o1 (centres undefined),nt,nt,nt,-2,0,60*
Cc1cc(C)n2nc(C(=O)N/N=C/c3cccs3)nc2n1,1,-5,4,-19,-3,35*
O=C(NCC(c1ccco1)N1CCCCC1)c1ccc([N+](=O)[O-])s1 (centres undefined),nt,nt,nt,-36,-22,56*
C[C@@H]1NC(=O)c2cc([N+](=O)[O-])cc(I)c2OCC[C@@H](C(=O)NC(CC(=O)O)C(N)=O)NC(=O)[C@H](CCC(=O)O)NC1=O (some centres undefined),1,-1,1,-2,-7,62*
COCCN(CC(=O)Nc1ccccc1C(F)(F)F)C(=O)/C=C/c1ccc2ccccc2n1,nt,nt,nt,30,-16,53*
CN(C)S(=O)(=O)c1ccc(NC(=O)CCNC(=O)c2ccco2)cc1,nt,-16,nt,-7,-6,15
CC1Cc2ccccc2N1C(=O)CCNS(=O)(=O)c1cccc2nsnc12 (centres undefined),0,4,-1,5,-27,60*
CC(=O)OCCN1C(=O)c2cccc3cc([N+](=O)[O-])cc(c23)C1=O,nt,nt,nt,-3,-14,69*
COc1ccc(C(=O)CSC2=NS(=O)(=O)c3cc(Cl)ccc3N2)cc1,nt,nt,nt,-11,-7,62*
CCN(Cc1ccccc1)C(=O)Cn1c(=O)n(CC(=O)NCc2ccco2)c(=O)c2sccc21,0,3,-1,-1,-4,52*
Cc1[nH]c2ccccc2c1C(O)CN1CCC2(CC1)OCCO2 (centres undefined),-1,-7,2,-11,-11,16
